ChEMBL document CHEMBL1153787, “Unsaturated dideoxy fluoro-ketopyranosyl nucleosides as new cytostatic agents: a convenient synthesis of 2,6-dideoxy-3-fluoro-4-keto-beta-D-glucopyranosyl analogues of uracil, 5-fluorouracil, thymine, N4-benzoyl cytosine and N6-benzoyl adenine” (Eur J Med Chem, 2009)

Columns and labels:
HeLa = experiment: Cytotoxicity against human HeLa cells assessed as induction of microscopically visible alteration in cell morphology; assay type: functional; conditions: read-out: MIC
How it was run: (§1)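 HEL, Vero and HeLa cell cultures were examined under the microscope for changes in cell morphology. MIC is the compound concentration that causes a microscopically visible alteration of cell morphology.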

[1] = Cytotoxicity against MDCK cells assessed as reduction of cell viability by MTS dye staining; assay type: cell-based, Canis lupus familiaris; conditions: dog
How it was run: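 MDCK cell viability read by colorimetric formazan-based MTS dye staining. CC50 is the compound concentration that reduces cell viability by 50%.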

[2] = Cytotoxicity against african green monkey Vero cells assessed as induction of microscopically visible alteration in cell morphology; assay type: cell-based; conditions: chlorocebus sabaeus, read-out: MIC; how it was run: as §1
[3] = Cytotoxicity against human Molt4/C8 cells; assay type: functional, cell-based; conditions: MOLT-4
How it was run: (§2)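 Proliferation of suspension tumour cells (murine L1210 and FM3A, human Molt4/C8 and CEM) was measured. IC50 is the compound concentration that inhibits cell proliferation by 50%.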

FM3A = experiment: Cytotoxicity against mouse FM3A cells; assay type: functional, cell-based; how it was run: as §2
[4] = Cytotoxicity against human HEL cells assessed as induction of microscopically visible alteration in cell morphology; assay type: cell-based; conditions: read-out: MIC; how it was run: as §1
CCRF-CEM [5] = experiment: Cytotoxicity against human CEM cells; assay type: functional, cell-based; how it was run: as §2
L1210 [6] = experiment: Cytotoxicity against mouse L1210 cells; assay type: functional, cell-based; how it was run: as §2
CCRF-CEM [7] = experiment: Cytotoxicity against human CEM cells assessed as inhibition of [3H]dThd incorporation into macromolecules; assay type: functional
How it was run: (§3)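 L1210 and CEM cells were given radiolabelled [3H]dThd (DNA), [3H]Urd (RNA) or [3H]Leu (protein). Label incorporated into methanol-insoluble material was measured. IC50 is the concentration that inhibits precursor incorporation by 50%.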

CCRF-CEM [8] = experiment: Cytotoxicity against human CEM cells assessed as inhibition of [3H]Leu incorporation into macromolecules; assay type: functional; how it was run: as §3
L1210 [9] = experiment: Cytotoxicity against mouse L1210 cells assessed as inhibition of [3H]dThd incorporation into macromolecules; assay type: functional; how it was run: as §3
CCRF-CEM [10] = experiment: Cytotoxicity against human CEM cells assessed as inhibition of [3H]Urd incorporation into macromolecules; assay type: functional; how it was run: as §3
L1210 [11] = experiment: Cytotoxicity against mouse L1210 cells assessed as inhibition of [3H]Leu incorporation into macromolecules; assay type: functional; how it was run: as §3
L1210 [12] = experiment: Cytotoxicity against mouse L1210 cells assessed as inhibition of [3H]Urd incorporation into macromolecules; assay type: functional; how it was run: as §3

In the case of `Cc1cn([C@H]2C=C(F)C(=O)[C@@H](C)O2)c(=O)[nH]c1=O`, the minimum cytotoxic concentration (MCC) (HeLa) is reported as 20 µM, the CC50 [1] is reported as 0.7 µM and the MCC [2] is reported as 20 µM. It also gave an IC50 [3] of 2.5 µM, an IC50 (FM3A) of 10 µM and an MCC [4] of 20 µM. It also gave an IC50 (CCRF-CEM [5]) of 2.6 µM and an IC50 (L1210 [6]) of 2.8 µM.
`C[C@H]1O[C@@H](n2ccc(NC(=O)c3ccccc3)nc2=O)C=C(F)C1=O` gave an IC50 (CCRF-CEM [7]) of 11 µM, an IC50 (CCRF-CEM [8]) of 7.9 µM and a minimum cytotoxic concentration (MCC) (HeLa) of 20 µM. It also gave an IC50 (L1210 [9]) of 12 µM, a CC50 [1] of 8.2 µM and an MCC [2] of 20 µM. The IC50 [3] was 1.6 µM, the IC50 (FM3A) was 11.9 µM and the IC50 (CCRF-CEM [10]) was 12 µM. The IC50 (L1210 [11]) was 12 µM, the MCC [4] was 20 µM and the IC50 (CCRF-CEM [5]) was 1.7 µM. It also gave an IC50 (L1210 [12]) of 10 µM and an IC50 (L1210 [6]) of 1.4 µM.
For `C[C@H]1O[C@@H](n2ccc(=O)[nH]c2=O)C=C(F)C1=O`, the minimum cytotoxic concentration (MCC) (HeLa) was 20 µM, the CC50 [1] was 0.6 µM and the MCC [2] was 20 µM. For the same compound, the IC50 [3] was 2.5 µM, the IC50 (FM3A) was 16 µM and the MCC [4] was 20 µM. It also gave an IC50 (CCRF-CEM [5]) of 2.2 µM and an IC50 (L1210 [6]) of 2.9 µM.
In the case of `C[C@H]1O[C@@H](n2cnc3c(NC(=O)c4ccccc4)ncnc32)C=C(F)C1=O`, the minimum cytotoxic concentration (MCC) (HeLa) is reported as 20 µM, the CC50 [1] is reported as 12 µM and the MCC [2] is reported as 20 µM. It also gave an IC50 [3] of 5 µM, an IC50 (FM3A) of 6 µM and an MCC [4] of 20 µM. It also gave an IC50 (CCRF-CEM [5]) of 4.3 µM and an IC50 (L1210 [6]) of 2.4 µM.
`C[C@H]1O[C@@H](n2cc(F)c(=O)[nH]c2=O)C=C(F)C1=O` gave a minimum cytotoxic concentration (MCC) (HeLa) of 20 µM, a CC50 [1] of 0.6 µM and an MCC [2] of 20 µM. For the same compound, the IC50 [3] was 3.3 µM, the IC50 (FM3A) was 0.49 µM and the MCC [4] was 20 µM. For the same compound, the IC50 (CCRF-CEM [5]) was 3.7 µM and the IC50 (L1210 [6]) was 0.82 µM.
